This note sets out measurements from ChEMBL document CHEMBL1128569, “N-acyl-2-substituted-1,3-thiazolidines, a new class of non-narcotic antitussive agents: studies leading to the discovery of ethyl 2-[(2-methoxyphenoxy)methyl]-beta-oxothiazolidine-3-propanoate” (J Med Chem, 1995).

Each structure is given as a SMILES string.

Data set [1] has as its system Cavia porcellus. As to the kind of experiment: Antitussive activity was evaluated by inhibition of irritant aerosol-induced coughing by (po) administration in guinea pig. It is filed as functional. An outline of the steps: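 Male guinea pigs (350-400 g) exposed in a box to 7.5% citric acid aerosol for 5 min, and coughs counted as the basal value. Next day, after overnight fasting, animals (6-8/dose) were gavaged with compound in water or 0.5% methyl cellulose (2 mL/kg) 1 h before re-exposure. Activity is the reduction in coughs versus the basal count. ED50 is the dose giving 50% reduction (Cochran and Snedecor).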

The test system of data set [2] is Cavia porcellus. As to the kind of experiment: Antitussive activity was evaluated by inhibition of irritant electrically-induced coughing by (po) administration in guinea pig. It is filed as functional. Summed up:
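Guinea pigs under ketamine (10 mg/kg im) and xylazine (3 mg/kg im) anaesthesia, with an electrode wrapped around the trachea about 1.5 cm above the bifurcation and an indifferent electrode on the dorsal skin. Coughs during stimulation counted as the basal value. Groups of 6-8/dose were gavaged with compound in water or 0.5% methyl cellulose (2 mL/kg). Activity is the cough reduction versus basal. ED50 is the dose giving 50% reduction.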

The nature of data set [3]: Lethality in mice following p.o. administration. It is filed as ADME, organism-based. Particulars: mouse, in vivo, po. Summed up:
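Swiss mice of both sexes, groups of six, dosed by gavage at several doses up to 1000 mg/kg. Compound dissolved in water or suspended in 0.5% carboxymethyl cellulose, 10 mL/kg. Deaths recorded over 1-7 days. LD50 obtained by logit transformation.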

Consider `COc1ccc2c3c1O[C@H]1[C@@H](O)C=C[C@H]4[C@@H](C2)N(C)CC[C@@]341.COc1ccc2c3c1O[C@H]1[C@@H](O)C=C[C@H]4[C@@H](C2)N(C)CC[C@@]341.O.O=P(O)(O)O.O=P(O)(O)O` [CODEINE PHOSPHATE], for which the ED50 was determined as 29 mg/kg in data set [1] and 14 mg/kg in data set [2].

For `COc1ccc2c(c1)[C@]13CCCC[C@@H]1[C@H](C2)N(C)CC3` [DEXTROMETHORPHAN], the ED50 worked out at 48 mg/kg in data set [1] and 16 mg/kg in data set [2].

Turning to `COc1ccccc1OCC1SCCN1C(=O)CSC(C)=O` (configuration not stated) [GUAISTEINE], the ED50 in data set [1] stood at 26 mg/kg; in data set [2], 17 mg/kg. In addition, the LD50 in data set [3] is more than 1000 mg/kg.

By ED50 is commonly meant the midpoint of the dose-response relation. Broadly, the LD50 is the dose at which mortality reaches 50%. Read a high LD50 as lower toxicity.
